Results taken from ChEMBL document CHEMBL1129728, “Structure-based design and synthesis of substituted 2-butanols as nonpeptidic inhibitors of HIV protease: secondary amide series” (J Med Chem, 1996).

These molecules were tested against T1, Human immunodeficiency virus type 1 protease (Human immunodeficiency virus 1, UniProt Q72874) (assay: (§1) Inhibitory activity against HIV PR in HIV-1 infected CEM-SS cell lines). Conditions: not given.
Assay type: cell-based

Compound	Ki [µM]
CC(C)(C)NC(=O)c1ccccc1CC(O)CSc1ccccc1C(=O)NC(C)(C)C (stereo not drawn)	83
CC(C)(C)NC(=O)c1c(CCC(O)Cc2ccc3ccccc3c2C(=O)NC(C)(C)C)ccc2ccccc12 (stereo not drawn)	1.4
CC(C)(C)NC(=O)c1c(CC[C@H](O)Cc2ccc3ccccc3c2C(=O)NC(C)(C)C)ccc2ccccc12	0.48
CC(C)(C)NC(=O)c1ccccc1CCC(O)Cc1ccccc1C(=O)NC(C)(C)C (stereo not drawn)	24
CC(C)(C)NC(=O)c1ccccc1CCC(O)Cc1ccc2ccccc2c1C(=O)NC(C)(C)C (stereo not drawn)	2.2
CC(C)(C)NC(=O)c1cc(C(C)(C)C)ccc1CCC(O)Cc1ccc2ccccc2c1C(=O)NC(C)(C)C (stereo not drawn)	1.2
CC(C)(C)NC(=O)c1c(CC[C@@H](O)Cc2ccc3ccccc3c2C(=O)NC(C)(C)C)ccc2ccccc12	25

These molecules were tested against T1, Human immunodeficiency virus type 1 protease (assay: as §1). Conditions: not given.
Assay type: cell-based
How it was run: (§2)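 Antiviral activity in HIV-1-infected CEM cells, read out by a cell viability assay run to a previously described method. Compounds were tested across a dose range, and the antiviral IC50 was taken from the dose-response curve.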

Compound	IC50 [µM]
CC(C)(C)NC(=O)c1ccccc1SCC(O)Cc1ccc2ccccc2c1C(=O)NC(C)(C)C (stereo not drawn)	25
CC(C)(C)NC(=O)c1cc(C(C)(C)C)ccc1CCC(O)Cc1ccc(C(C)(C)C)cc1C(=O)NC(C)(C)C (stereo not drawn)	7
CC(C)(C)NC(=O)c1ccccc1C#CC(O)Cc1ccccc1C(=O)NC(C)(C)C (stereo not drawn)	200
CC(C)(C)NC(=O)c1ccccc1CC(O)CSc1ccccc1NC(=O)C(C)(C)C (stereo not drawn)	> 200
CC(C)(C)NC(=O)c1ccccc1SCC(O)c1ccccc1C(=O)NC(C)(C)C (stereo not drawn)	> 200
CC(C)N1CCC(CC(O)CCc2ccccc2C(=O)NC(C)(C)C)=C(C(=O)NC(C)(C)C)C1 (stereo not drawn)	70

These molecules were tested against Human immunodeficiency virus type 1 protease (Human immunodeficiency virus 1) (UniProt Q72874) (assay: as §1). Conditions: concentration not given here.
Assay type: cell-based
How it was run: as §2

inhibition [%]	Compound
20	CC(C)(C)NC(=O)c1ccccc1CCC(O)CN1CCCCC1C(=O)NC(C)(C)C (stereo in doubt; 11)
35	CC(C)(C)NC(=O)c1ccccc1CCC(O)CN1CCCCC1C(=O)NC(C)(C)C (stereo in doubt; 12)

Each molecule was assayed against Human immunodeficiency virus type 1 protease (Human immunodeficiency virus 1) (UniProt Q72874) (assay: Inhibitory activity against HIV PR in HIV-1 infected CEM-SS cell lines; activity @ 200 uM). Conditions: not given.

inhibition [%]	Compound
40	CC(C)(C)NC(=O)c1ccccc1/C=C/C(O)Cc1ccccc1C(=O)NC(C)(C)C (stereo not drawn)

These molecules were tested against Human immunodeficiency virus type 1 protease (Human immunodeficiency virus 1) (UniProt Q72874) (assay: Inhibitory activity against HIV-1 PR in HIV-1 infected CEM-SS cell lines; activity @ 10 uM). Conditions: not given.
Assay type: cell-based

inhibition [%]	Compound
10	CC(C)(C)NC(=O)c1ccccc1CC[C@H](O)CN1CCC[C@H]1C(=O)NC(C)(C)C

What follows are molecules tested against Human immunodeficiency virus type 1 protease (Human immunodeficiency virus 1) (UniProt Q72874) (assay: Inhibitory activity against HIV-1 PR in HIV-1 infected CEM-SS cell lines; activity @ 10 uM). Conditions: not given.

inhibition [%]	Compound
10	CC(C)(C)NC(=O)c1ccccc1CC[C@@H](O)CN1CCC[C@H]1C(=O)NC(C)(C)C
